# Published values from different studies.
# Target: Dual specificity tyrosine-phosphorylation-regulated kinase 1B (DYRK1B, Homo sapiens, UniProt Q9Y463)
# Technique: competition with immobilised ligand
SMILES,effect on,tested at,remaining binding
CNC(=O)[C@@H]1CC[C@@H](n2c(-c3ccc4cnccc4c3)nc3ccc(C(=O)NCc4cccc(C(N)=O)c4)cc32)C1,binding,1 µM,45%
c1cncc(-c2cccc(Nc3nccc(NC4CCCCC4)n3)c2)c1,binding,10 µM,38%
Cc1c[nH]c2nccc(Oc3c(F)cc(Nc4cc(Cl)nc(N)n4)cc3F)c12,cell-free assay,0.1 µM,100%
CC(C)(C)c1ccc(-c2nc(CBr)nn2-c2cccc(O)c2)cc1,cell-free assay,10 µM,78%
COC(=O)Nc1nc2ccc(C(=O)c3ccccc3)cc2[nH]1,cell-free assay,10 µM,5.6%
O=C(N[C@H]1CCCCC/C=C\C2C[C@@]2(C(=O)O)NC(=O)[C@@H]2C[C@@H](Oc3ccncc3)CN2C1=O)OC1CCCC1 (stereo partly drawn),cell-free assay,1 µM,46%
O=C(c1ccc(Nc2ncc(Cl)c(-c3cc4ccccc4s3)n2)cc1)N1CCC(N2CCCC2)CC1,binding,1 µM,18%
Nc1c(C(=O)NCc2ccc(C(=O)NCCCC3CCCCC3)cc2)cnn1-c1ccccc1,cell-free assay,0.1 µM,100%
CN(CCCC(F)(F)F)c1nccc(-c2cnn3ncccc23)n1,binding,1 µM,39%
O=C(NCC1CCOCC1)c1n[nH]cc1NC(=O)c1c(F)cccc1F,binding,1 µM,10%
O=C(c1ccc(Nc2ncc(Cl)c(-c3ccc(Cl)s3)n2)cc1)N1CCC(N2CCCC2)CC1,binding,1 µM,33%
COc1ccc2c(c1)O[C@H](c1ccc(OC)c(OC)c1)C[C@@H]2NC(=O)C1(c2ccc3c(c2)OC(F)(F)O3)CC1,cell-free assay,1 µM,91%
COc1ncc2cc3ccccc3nc2c1C#N,cell-free assay,5 µM,81%
O=C(NCCCN1CCOCC1)c1ccc(Nc2nccc(-c3cc4ccccc4s3)n2)cc1,binding,1 µM,92%
COc1cnc(Nc2cccc(S(N)(=O)=O)c2)nc1N1CCN(c2ccccc2)C(=O)C1,binding,1 µM,91%
